system: HL-60; assay: Antiproliferative activity of compound was measured on human tumor cell line HL-60.; assay type: functional, cell-based; details: Homo sapiens, HL-60
Summary of the method: (§1)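 Suspension cells at 1 × 10^6 cells/mL in RPMI-1640 with 10% heat-inactivated FCS and 2 mM L-glutamine, 37 °C, 5% CO2. Incubated 120 h with graded ether lipid concentrations (final EtOH ≤0.2%), then counted electronically. IC50 from dose–response curves; two experiments in duplicate, average ± SD.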

Row | IC50 | SMILES
1 | 12.3 µM | CCCCCCC(=O)CCCCCCCCCCCOCC(COP(=O)([O-])OCC[N+](C)(C)C)OC (stereo not drawn)
2 | 1 µM | CCCCCCCCCCCCCCCCCCOCC(COP(=O)([O-])OCC[N+](C)(C)C)OC (stereo not drawn) [EDELFOSINE]
3 | 1.1 µM | CCCCCCCCCCCCCCC(=O)CCCOCC(COP(=O)([O-])OCC[N+](C)(C)C)OC (stereo not drawn)
4 | 1.3 µM | CCCCCCCCCCCCCCCCC(=O)COCC(COP(=O)([O-])OCC[N+](C)(C)C)OC (stereo not drawn)
5 | 3 µM | CCCCCCCCCCCC(=O)CCCCCCOCC(COP(=O)([O-])OCC[N+](C)(C)C)OC (stereo not drawn)
6 | 4.4 µM | CCCCCCCCCCCC(=O)CCCCCCOC[C@@H](COP(=O)([O-])OCC[N+](C)(C)C)OC

same assay, conditions: hl-60

Row | IC50 | SMILES
7 | 3 µM | CCCCCCCCCCCC(=O)CCCCCCOC[C@@H](COP(=O)([O-])OCC[N+](C)(C)C)OC

system: A-431; assay: Antiproliferative activity of compound was measured on human tumor cell line A431.; assay type: functional, cell-based; details: Homo sapiens, A-431
Summary of the method: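 Adherent cells trypsinized and seeded at 5000 cells/cm2, grown in RPMI-1640 with 10% heat-inactivated FCS and 2 mM L-glutamine. After 24 h, graded concentrations dissolved in complete medium were added for 48 h (final EtOH ≤0.2%). Cells fixed with 10% TCA and stained with 0.4% SRB in 1% acetic acid. Dye solubilized in 10 mM Tris pH 10.4 and read at 550 nm, background-corrected. IC50 from dose–response curves; two to five experiments, eight replicates each.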

Row | IC50 | SMILES
8 | 40.6 µM | CCCCCCC(=O)CCCCCCCCCCCOCC(COP(=O)([O-])OCC[N+](C)(C)C)OC (stereo not drawn)
9 | 13.5 µM | CCCCCCCCCCCCCCCCCCOCC(COP(=O)([O-])OCC[N+](C)(C)C)OC (stereo not drawn) [EDELFOSINE]
10 | 13.5 µM | CCCCCCCCCCCCCCC(=O)CCCOCC(COP(=O)([O-])OCC[N+](C)(C)C)OC (stereo not drawn)
11 | 14.2 µM | CCCCCCCCCCCCCCCCC(=O)COCC(COP(=O)([O-])OCC[N+](C)(C)C)OC (stereo not drawn)
12 | 21.1 µM | CCCCCCCCCCCC(=O)CCCCCCOCC(COP(=O)([O-])OCC[N+](C)(C)C)OC (stereo not drawn)
13 | 19.7 µM | CCCCCCCCCCCC(=O)CCCCCCOC[C@@H](COP(=O)([O-])OCC[N+](C)(C)C)OC

same assay, conditions: a-431

Row | IC50 | SMILES
14 | 21.8 µM | CCCCCCCCCCCC(=O)CCCCCCOC[C@@H](COP(=O)([O-])OCC[N+](C)(C)C)OC

species: Rattus norvegicus; assay: Maximal non-erythrolytic concentration(MNEC) was measured in erythrocytes from rat citreated blood; assay type: functional; details: not given
Summary of the method: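 Rat citrated-blood erythrocytes washed in HBSS and mixed 9:1 with test solution for 30 min at 37 °C. Lysis read spectrophotometrically at 546 nm. Value reported as the maximal concentration (μM) causing no erythrolysis.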

Row | SMILES | MNEC
15 | CCCCC(CCCC)CCCCCCOCC(COP(=O)([O-])OCC[N+](C)(C)C)OC (stereo not drawn) | 20 µM
16 | CCCCCCC(=O)CCCCCCCCCCCOCC(COP(=O)([O-])OCC[N+](C)(C)C)OC (stereo not drawn) | 50 µM
17 | CCCCCCCCCCCCCCCCCCOCC(COCCCCC[N+](C)(C)C)OC.[Br-] (stereo not drawn) | 5 µM
18 | CCCCCCCCCCCCCCCCCCOCC(COP(=O)([O-])OCC[N+](C)(C)C)OC (stereo not drawn) [EDELFOSINE] | 2 µM
19 | CCCCCCC(CCCCCC)CCCCCCCCCCCOCC(COP(=O)([O-])OCC[N+](C)(C)C)OC (stereo not drawn) | >200 µM
20 | CCCCCCCCCCCCCCC(=O)CCCOCC(COP(=O)([O-])OCC[N+](C)(C)C)OC (stereo not drawn) | 10 µM
21 | CCCCCCCCCCCCCCCCCCOCC(COP(=O)(O)OC[C@@H](N)C(=O)O)OC (stereo partly drawn) | >200 µM
22 | COC(COCCCCCCCCCCCCCCCCc1ccccc1)COP(=O)([O-])OCC[N+](C)(C)C (stereo not drawn) | 10 µM
23 | CCCCCCCCCCCCCCCCC(=O)COCC(COP(=O)([O-])OCC[N+](C)(C)C)OC (stereo not drawn) | 5 µM
24 | CCCCCCCCCCCC(=O)CCCCCCOCC(COP(=O)([O-])OCC[N+](C)(C)C)OC (stereo not drawn) | 20 µM
25 | CCCCCCCCCCCC(=O)CCCCCCOC[C@@H](COP(=O)([O-])OCC[N+](C)(C)C)OC | 20 µM

system: K562; assay: Antiproliferative activity of compound was measured on human tumor cell line K-562.; assay type: functional, cell-based; details: Homo sapiens, K562; summary of the method: as §1

Row | IC50 | SMILES
26 | 84.5 µM | CCCCCCC(=O)CCCCCCCCCCCOCC(COP(=O)([O-])OCC[N+](C)(C)C)OC (stereo not drawn)
27 | 6.1 µM | CCCCCCCCCCCCCCCCCCOCC(COP(=O)([O-])OCC[N+](C)(C)C)OC (stereo not drawn) [EDELFOSINE]
28 | 10.5 µM | CCCCCCCCCCCCCCC(=O)CCCOCC(COP(=O)([O-])OCC[N+](C)(C)C)OC (stereo not drawn)
29 | 9 µM | CCCCCCCCCCCCCCCCC(=O)COCC(COP(=O)([O-])OCC[N+](C)(C)C)OC (stereo not drawn)
30 | 41.4 µM | CCCCCCCCCCCC(=O)CCCCCCOCC(COP(=O)([O-])OCC[N+](C)(C)C)OC (stereo not drawn)
31 | 40.2 µM | CCCCCCCCCCCC(=O)CCCCCCOC[C@@H](COP(=O)([O-])OCC[N+](C)(C)C)OC

same assay, conditions: k562

Row | IC50 | SMILES
32 | 39.2 µM | CCCCCCCCCCCC(=O)CCCCCCOC[C@@H](COP(=O)([O-])OCC[N+](C)(C)C)OC

system: not listed separately; assay: Partition coefficient (logP); assay type: physicochemical; details: octanol/water
Summary of the method: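 Calculated rather than measured, for the C-1 chain including the ether O atom, by the Viswanadhan atom-based method.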

Row | logP | SMILES
33 | 9.08 | CCCCCCC(CCCCCC)CCCCCCCCCCCOCC(COP(=O)([O-])OCC[N+](C)(C)C)OC (stereo not drawn)

same assay, conditions: octanol/water; read-out: logP

Row | logP | SMILES
34 | 5.51 | CCCCC(CCCC)CCCCCCOCC(COP(=O)([O-])OCC[N+](C)(C)C)OC (stereo not drawn)
35 | 5.92 | CCCCCCC(=O)CCCCCCCCCCCOCC(COP(=O)([O-])OCC[N+](C)(C)C)OC (stereo not drawn)
36 | 6.77 | CCCCCCCCCCCCCCCCCCOCC(COP(=O)([O-])OCC[N+](C)(C)C)OC (stereo not drawn) [EDELFOSINE]
37 | 5.92 | CCCCCCCCCCCCCCC(=O)CCCOCC(COP(=O)([O-])OCC[N+](C)(C)C)OC (stereo not drawn)
38 | 7.59 | COC(COCCCCCCCCCCCCCCCCc1ccccc1)COP(=O)([O-])OCC[N+](C)(C)C (stereo not drawn)
39 | 6.29 | CCCCCCCCCCCCCCCCC(=O)COCC(COP(=O)([O-])OCC[N+](C)(C)C)OC (stereo not drawn)
40 | 5.92 | CCCCCCCCCCCC(=O)CCCCCCOCC(COP(=O)([O-])OCC[N+](C)(C)C)OC (stereo not drawn)
41 | 5.92 | CCCCCCCCCCCC(=O)CCCCCCOC[C@@H](COP(=O)([O-])OCC[N+](C)(C)C)OC

system: HL-60; assay: Cytotoxicity measured in HL-60 leukemic cells after a 24 hr incubation period.; assay type: functional, cell-based, Homo sapiens; details: Homo sapiens, HL-60, 24 h
Summary of the method: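 HL-60 cells kept in RPMI-1640 with 5% heat-inactivated FCS, penicillin/streptomycin and 2 mM L-glutamine, >90% viable before use. 10^6 cells/mL exposed 24 h to 2.5–160 μM (twofold steps). Viability by trypan blue exclusion, as % viable cells versus total control cells. IC50 taken as the concentration giving 50% mortality. Two experiments in triplicate; compounds with IC50 >30 μM tested once.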

Row | SMILES | IC50
42 | CCCCC(CCCC)CCCCCCOCC(COP(=O)([O-])OCC[N+](C)(C)C)OC (stereo not drawn) | 54 µM
43 | CCCCCCC(=O)CCCCCCCCCCCOCC(COP(=O)([O-])OCC[N+](C)(C)C)OC (stereo not drawn) | 45 µM
44 | CCCCCCCCCCCCCCCCCCOCC(COCCCCC[N+](C)(C)C)OC.[Br-] (stereo not drawn) | 8 µM
45 | CCCCCCCCCCCCCCCCCCOCC(COP(=O)([O-])OCC[N+](C)(C)C)OC (stereo not drawn) [EDELFOSINE] | 6.1 µM
46 | CCCCCCC(CCCCCC)CCCCCCCCCCCOCC(COP(=O)([O-])OCC[N+](C)(C)C)OC (stereo not drawn) | 46 µM
47 | CCCCCCCCCCCCCCC(=O)CCCOCC(COP(=O)([O-])OCC[N+](C)(C)C)OC (stereo not drawn) | 4.1 µM
48 | CCCCCCCCCCCCCCCCCCOCC(COP(=O)(O)OC[C@@H](N)C(=O)O)OC (stereo partly drawn) | 25.2 µM
49 | COC(COCCCCCCCCCCCCCCCCc1ccccc1)COP(=O)([O-])OCC[N+](C)(C)C (stereo not drawn) | 13.2 µM
50 | CCCCCCCCCCCCCCCCC(=O)COCC(COP(=O)([O-])OCC[N+](C)(C)C)OC (stereo not drawn) | 3.5 µM
51 | CCCCCCCCCCCC(=O)CCCCCCOCC(COP(=O)([O-])OCC[N+](C)(C)C)OC (stereo not drawn) | 9.1 µM
52 | CCCCCCCCCCCC(=O)CCCCCCOC[C@@H](COP(=O)([O-])OCC[N+](C)(C)C)OC | 5.9 µM

same assay, conditions: hl-60

Row | SMILES | IC50
53 | CCCCCCCCCCCC(=O)CCCCCCOC[C@@H](COP(=O)([O-])OCC[N+](C)(C)C)OC | 11.3 µM

Reference: ChEMBL document CHEMBL1128708, “Synthesis of alkyl chain-modified ether lipids and evaluation of their in vitro cytotoxicity” (J Med Chem, 1995)
